Key:
[1] = tested on: Rattus norvegicus; assay: Antiinflammatory activity in albino rat assessed as inhibition of carrageenan-induced paw edema at 0.28 mmol/kg, po administered 30 mins prior to carrageenan-challenge measured after 3 hrs relative to control; type: functional
Procedure, shortened: (§1)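 Male albino rats in groups of four were fasted 24 h with water allowed. Dosing was oral at 0.28 mmol/kg, suspended in 0.5% w/v CMC; controls got CMC alone. After 30 min, 0.1 ml of 1% carrageenan in saline went subplantar into the right hind paw and saline into the left. Paw thickness was read by caliper before and at 1–5 h. % inhibition = [(VR−VL)control−(VR−VL)treated]/(VR−VL)control ×100. Mean ± SEM, n = 4, one-way ANOVA vs control.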

[2] = tested on: Rattus norvegicus; assay: Ulcerogenic activity in albino rat carrageenan-induced paw edema model assessed as ulcer index at 0.28 mmol/kg, po (reference value: 0.60 +/- 0.05); type: toxicity, organism-based; conditions: in vivo
Procedure, shortened: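 Rats given the compound orally at 0.28 mmol/kg, suspended in 0.5% aqueous CMC; vehicle-only control, n = 4 per group. Gastric ulcers graded by area: I (<1 mm²), II (1–3 mm²), III (>3 mm²). Ulcer index = 1×(level I count) + 2×(level II) + 3×(level III). Mean ± SEM, one-way ANOVA versus control.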

[3] = tested on: Rattus norvegicus; assay: Antiinflammatory activity in albino rat assessed as inhibition of carrageenan-induced paw edema at 0.28 mmol/kg, po administered 30 mins prior to carrageenan-challenge measured after 2 hrs relative to control; type: functional; procedure, shortened: as §1
[4] = tested on: Rattus norvegicus; assay: Antiinflammatory activity in albino rat assessed as inhibition of carrageenan-induced paw edema at 0.28 mmol/kg, po administered 30 mins prior to carrageenan-challenge measured after 1 hr relative to control; type: functional; procedure, shortened: as §1
[5] = tested on: Rattus norvegicus; assay: Antiinflammatory activity in albino rat assessed as inhibition of carrageenan-induced paw edema at 0.28 mmol/kg, po administered 30 mins prior to carrageenan-challenge measured after 4 hrs relative to control; type: functional; procedure, shortened: as §1
[6] = tested on: Rattus norvegicus; assay: Antiinflammatory activity in albino rat assessed as inhibition of carrageenan-induced paw edema at 0.28 mmol/kg, po administered 30 mins prior to carrageenan-challenge measured after 5 hrs relative to control; type: functional; procedure, shortened: as §1
[7] = Induction of nitric oxide release in HCl buffer at 10^-4 M at pH 1 after 1 hr by Griess colorimetric method in presence of N-acetylcysteine; type: physicochemical; conditions: pH 1, 1 h, 100 µM
Procedure, shortened: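 Same Griess nitrite procedure at 10^-4 M final drug with N-acetylcysteine at 37 °C, but with 0.1 N HCl (pH 1) in place of the pH 7.4 phosphate buffer. Absorbance at 546 nm against a sodium nitrite calibration curve.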

[8] = Induction of nitric oxide release in phosphate buffer at 10^-4 M at pH 7.4 after 6 hrs by Griess colorimetric method in presence of N-acetylcysteine; type: physicochemical; conditions: pH 7.4, 6 h, 100 µM
Procedure, shortened: (§2)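 Final drug concentration 10^-4 M, added from DMF into 1:1 50 mM phosphate buffer (pH 7.4)/MeOH containing 5 × 10^-4 M N-acetylcysteine, at 37 °C. Nitrite read with Griess reagent after 10 min at room temperature, absorbance at 546 nm. Calibration with sodium nitrite standards (10–80 nmol/ml). Reported as mol NO per mol, n = 4 reaction mixtures.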

[9] = Induction of nitric oxide release in phosphate buffer at 10^-4 M at pH 7.4 after 2 hrs by Griess colorimetric method in presence of N-acetylcysteine; type: physicochemical; conditions: pH 7.4, 2 h, 100 µM; procedure, shortened: as §2
[10] = Induction of nitric oxide release in phosphate buffer at 10^-4 M at pH 7.4 after 1 hr by Griess colorimetric method in presence of N-acetylcysteine; type: physicochemical; conditions: pH 7.4, 1 h, 100 µM; procedure, shortened: as §2
[11] = Induction of nitric oxide release in phosphate buffer at 10^-4 M at pH 7.4 after 5 hrs by Griess colorimetric method in presence of N-acetylcysteine; type: physicochemical; conditions: pH 7.4, 5 h, 100 µM; procedure, shortened: as §2
[12] = Induction of nitric oxide release in phosphate buffer at 10^-4 M at pH 7.4 after 3 hrs by Griess colorimetric method in presence of N-acetylcysteine; type: physicochemical; conditions: pH 7.4, 3 h, 100 µM; procedure, shortened: as §2
[13] = Induction of nitric oxide release in phosphate buffer at 10^-4 M at pH 7.4 after 4 hrs by Griess colorimetric method in presence of N-acetylcysteine; type: physicochemical; conditions: pH 7.4, 4 h, 100 µM; procedure, shortened: as §2

Row | Activity [7] | Activity [8] [mol/mol] | Activity [9] [mol/mol] | Activity [10] [mol/mol] | Activity [11] [mol/mol] | Activity [12] [mol/mol] | Activity [13] [mol/mol] | Structure (SMILES) | inhibition in vivo at 280 µmol/kg [1] [%] | UI [2] | inhibition in vivo at 280 µmol/kg [3] [%] | inhibition in vivo at 280 µmol/kg [4] [%] | inhibition in vivo at 280 µmol/kg [5] [%] | inhibition in vivo at 280 µmol/kg [6] [%]
1 | – | – | – | – | – | – | – | C=CCn1c(SCC(=O)Nc2ccc(C(C)=O)cc2)nnc1-c1ccccc1 | 54 | 9.3 | 52 | 48 | 70 | 63
2 | – | – | – | – | – | – | – | C=CCn1c(SCC(=O)Nc2ccc(C(C)=O)cc2)nnc1-c1ccc(OC)cc1 | 52 | 8.66 | 51 | 50 | 68 | 66
3 | – | – | – | – | – | – | – | C=CCn1c(SCC(=O)Nc2ccc(C(C)=O)cc2)nnc1-c1cc(OC)c(OC)c(OC)c1 | 55 | 6.49 | 54 | 48 | 68 | 64
4 | – | – | – | – | – | – | – | CCn1c(SCC(=O)Nc2ccc(C(C)=O)cc2)nnc1-c1ccccc1 | 56 | 7.12 | 53 | 50 | 69 | 66
5 | – | – | – | – | – | – | – | CCn1c(SCC(=O)Nc2ccc(C(C)=O)cc2)nnc1-c1ccc(OC)cc1 | 57 | 10.52 | 54 | 51 | 65 | 62
6 | – | – | – | – | – | – | – | CCn1c(SCC(=O)Nc2ccc(C(C)=O)cc2)nnc1-c1ccc(OC)c(OC)c1 | 62 | 3.6 | 59 | 56 | 69 | 66
7 | – | – | – | – | – | – | – | CCn1c(SCC(=O)Nc2ccc(C(C)=O)cc2)nnc1-c1cc(OC)c(OC)c(OC)c1 | 54 | 3.34 | 50 | 46 | 68 | 64
8 | – | – | – | – | – | – | – | CC(=O)c1ccc(NC(=O)CSc2nnc(-c3ccccc3)n2-c2ccccc2)cc1 | 62 | 3.38 | 49 | 41 | 67 | 63
9 | – | – | – | – | – | – | – | COc1ccc(-c2nnc(SCC(=O)Nc3ccc(C(C)=O)cc3)n2-c2ccccc2)cc1 | 58 | 5.53 | 42 | 29 | 63 | 60
10 | – | – | – | – | – | – | – | COc1cc(-c2nnc(SCC(=O)Nc3ccc(C(C)=O)cc3)n2-c2ccccc2)cc(OC)c1OC | 55 | 4.38 | 54 | 49 | 68 | 63
11 | Not Active | 0.15 | 0.2 | 0.15 | 0.16 | 0.22 | 0.24 | C=CCn1c(SCC(=O)Nc2ccc(/C(C)=N/O)cc2)nnc1-c1ccccc1 | 73 | 0.64 | 63 | 61 | 73 | 71
12 | Not Active | 0.16 | 0.17 | 0.15 | 0.23 | 0.23 | 0.32 | C=CCn1c(SCC(=O)Nc2ccc(/C(C)=N/O)cc2)nnc1-c1ccc(OC)cc1 | 63 | 2.69 | 59 | 54 | 75 | 72
13 | Not Active | 0.12 | 0.17 | 0.11 | 0.14 | 0.2 | 0.21 | CCn1c(SCC(=O)Nc2ccc(/C(C)=N/O)cc2)nnc1-c1ccccc1 | 65 | 1.18 | 57 | 54 | 77 | 66
14 | Not Active | 0.23 | 0.2 | 0.16 | 0.24 | 0.24 | 0.29 | CCn1c(SCC(=O)Nc2ccc(/C(C)=N/O)cc2)nnc1-c1ccc(OC)cc1 | 60 | 1.04 | 58 | 54 | 73 | 65
15 | Not Active | 0.32 | 0.19 | 0.15 | 0.36 | 0.25 | 0.43 | CCn1c(SCC(=O)Nc2ccc(/C(C)=N/O)cc2)nnc1-c1ccc(OC)c(OC)c1 | 66 | 3.43 | 65 | 53 | 75 | 73
16 | Not Active | 0.14 | 0.13 | 0.12 | 0.15 | 0.14 | 0.22 | CCn1c(SCC(=O)Nc2ccc(/C(C)=N/O)cc2)nnc1-c1cc(OC)c(OC)c(OC)c1 | 70 | 0.83 | 49 | 29 | 70 | 61
17 | Not Active | 0.23 | 0.17 | 0.13 | 0.24 | 0.24 | 0.29 | COc1ccc(-c2nnc(SCC(=O)Nc3ccc(/C(C)=N/O)cc3)n2-c2ccccc2)cc1 | 57 | 1.61 | 56 | 45 | 69 | 58
18 | Not Active | 0.14 | 0.14 | 0.11 | 0.15 | 0.16 | 0.25 | COc1cc(-c2nnc(SCC(=O)Nc3ccc(/C(C)=N/O)cc3)n2-c2ccccc2)cc(OC)c1OC | 66 | 2.21 | 62 | 59 | 75 | 70
19 | – | – | – | – | – | – | – | COc1ccc(-c2nnc(SCC(=O)Nc3ccc(C(C)=O)cc3)n2-c2ccccc2)cc1OC | 51 | 8.64 | 43 | 28 | 62 | 55

— ChEMBL document CHEMBL3102806, “1,2,4-Triazole/oxime hybrids as new strategy for nitric oxide donors: Synthesis, anti-inflammatory, ulceroginicity and antiproliferative activities” (Eur J Med Chem, 2014)
